This is an account of results in ChEMBL document CHEMBL1129666, “Cross-linking and sequence specific alkylation of DNA BY aziridinylquinones. 1. Quinone methides” (J Med Chem, 1996).

In experiment [1] the test system is Nucleic Acid. The experiment is described as follows: Efficiency at pBR322 DNA interstand cross-linking at 100 uM. The class given is functional. The note with it: Escherichia coli. The procedure, abridged: (§1)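 5'-end-labelled HindIII-linearised pBR322 (~5000 cpm/sample) incubated with compound 2 h at 37 °C, pH 4, in TEA buffer with 2 mM ascorbic acid reduction. Stopped, ethanol-precipitated, denatured 90 °C 2 min in strand separation buffer, run on 0.8% agarose (Tris-acetate, 40 V, 16 h). Autoradiograph densitometry gives percent double-stranded (cross-linked) DNA per lane. Single representative experiment.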

Experiment [2] relates to Nucleic Acid. The experiment is described as follows: Efficiency at pBR322 DNA interstand cross-linking at 10 uM. The settings on record: Escherichia coli. The class given is functional. The method, boiled down: as §1
A further experiment concerns K562. Kind of experiment: In vitro cytotoxicity against Human Chronic Leukemia K562 cells. In kind it is functional, cell-based. The procedure, abridged:
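600 cells/well exposed to compound for 2 h, growth measured by MTT with absorbance at 540 and 640 nm. Growth inhibition plotted against concentration, triplicate per concentration.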

Take `O=C1C=C(N2CCC2)C(=O)C=C1N1CCC1`: the Cross linking with Nucleic Acid [1] and in the experiment on Nucleic Acid [2] was 0% throughout. Moreover, the half-maximal inhibitory concentration (IC50) with K562 is above 40000 nM.

Turning to `CC1=C(C)C(=O)C(C)=C(C)C1=O` [DUROQUINONE], the Cross linking in the experiment on Nucleic Acid [1] and in the experiment with Nucleic Acid [2] was 0% each time. Moreover, the 50% inhibitory concentration (IC50) in the experiment with K562 is above 50000 nM.

Turning to `CCC1=CC(=O)C(N2CC2)=CC1=O`, the Cross linking was found to be 57.1% in the experiment on Nucleic Acid [1] and 6.9% in the experiment on Nucleic Acid [2]. In addition, the half-maximal inhibitory concentration (IC50) in the experiment on K562 was found to be 600 nM.

`CC1=CC(=O)C(N)=CC1=O`: the Cross linking with Nucleic Acid [1] and in the experiment on Nucleic Acid [2] was 0% each time. The molecule further showed an IC50 with K562 above 15000 nM.

In the case of `CCCC1=CC(=O)C(N2CC2)=CC1=O`, the values for the Cross linking with Nucleic Acid [1] and in the experiment with Nucleic Acid [2] were 13.2% and 2.2%, respectively. In the experiment on K562, this molecule returned an IC50 of 600 nM.

As for `NC1=CC(=O)C(N)=CC1=O`, the Cross linking in the experiment with Nucleic Acid [1] and with Nucleic Acid [2] was 0% each time. The molecule also showed a half-inhibitory concentration (IC50) with K562 above 25000 nM.

For `CC1=CC(=O)C(N2CC2)=CC1=O`, the Cross linking with Nucleic Acid [1] amounted to 81%; in the experiment on Nucleic Acid [2], 12.2%. In the experiment with K562, this molecule returned a half-inhibitory concentration (IC50) of 100 nM.

With `CC1=C(C)C(=O)C(N2CC2)=CC1=O`, the figures for the Cross linking with Nucleic Acid [1] and in the experiment with Nucleic Acid [2] were 4.7% and 1.2%, respectively. The molecule also gave a concentration for half-maximal inhibition (IC50) with K562 of 1300 nM.

On to `CC1=CC(=O)C(C)=C(C)C1=O`, for which the Cross linking in the experiment on Nucleic Acid [1] and with Nucleic Acid [2] was 0% in each case. The half-maximal inhibitory concentration (IC50) in the experiment on K562 worked out at 3600 nM.

For the molecule `CC1=C(C)C(=O)C=CC1=O`, the Cross linking in the experiment with Nucleic Acid [1] and with Nucleic Acid [2] was 0% throughout. In the experiment on K562, this molecule returned an IC50 of 1400 nM.

Take `CC1=CC(=O)C=C(C)C1=O`: the Cross linking in the experiment on Nucleic Acid [1] and in the experiment on Nucleic Acid [2] was 0% throughout. The IC50 in the experiment on K562 came to 1250 nM.

`CC1=CC(=O)C(N2CC2)=C(C)C1=O`: the Cross linking with Nucleic Acid [1] is 9%; in the experiment with Nucleic Acid [2], 3%. Further, half-maximal inhibition in the experiment on K562 (IC50) was put at 1200 nM.

With `CC1=CC(=O)C(N2CCC2)=CC1=O`, the Cross linking with Nucleic Acid [1] and in the experiment with Nucleic Acid [2] was 0% throughout. This molecule also displayed a concentration for half-maximal inhibition (IC50) in the experiment on K562 above 25000 nM.

Regarding `CC1=CC(=O)C=CC1=O` [Cresoquinone], the Cross linking with Nucleic Acid [1] and in the experiment on Nucleic Acid [2] was 0% in each case. For the same molecule, in the experiment on K562, the 50% inhibitory concentration (IC50) came out at 2750 nM.

Take `O=C1C=C(N2CC2)C(=O)C=C1N1CC1`: the Cross linking in the experiment on Nucleic Acid [1] and with Nucleic Acid [2] was 100% throughout. Moreover, the IC50 in the experiment on K562 is 9 nM.

The term IC50 denotes the point on the concentration scale where inhibition reaches its midpoint.
